We go through 6 compounds from ChEMBL document CHEMBL4613262, “Revisiting Aldehyde Oxidase Mediated Metabolism in Drug-like Molecules: An Improved Computational Model” (J Med Chem, 2020).

Data set [1] addresses T1, Aldehyde oxidase (Homo sapiens, UniProt Q06278).
T1 sequence (Q06278 whole entry): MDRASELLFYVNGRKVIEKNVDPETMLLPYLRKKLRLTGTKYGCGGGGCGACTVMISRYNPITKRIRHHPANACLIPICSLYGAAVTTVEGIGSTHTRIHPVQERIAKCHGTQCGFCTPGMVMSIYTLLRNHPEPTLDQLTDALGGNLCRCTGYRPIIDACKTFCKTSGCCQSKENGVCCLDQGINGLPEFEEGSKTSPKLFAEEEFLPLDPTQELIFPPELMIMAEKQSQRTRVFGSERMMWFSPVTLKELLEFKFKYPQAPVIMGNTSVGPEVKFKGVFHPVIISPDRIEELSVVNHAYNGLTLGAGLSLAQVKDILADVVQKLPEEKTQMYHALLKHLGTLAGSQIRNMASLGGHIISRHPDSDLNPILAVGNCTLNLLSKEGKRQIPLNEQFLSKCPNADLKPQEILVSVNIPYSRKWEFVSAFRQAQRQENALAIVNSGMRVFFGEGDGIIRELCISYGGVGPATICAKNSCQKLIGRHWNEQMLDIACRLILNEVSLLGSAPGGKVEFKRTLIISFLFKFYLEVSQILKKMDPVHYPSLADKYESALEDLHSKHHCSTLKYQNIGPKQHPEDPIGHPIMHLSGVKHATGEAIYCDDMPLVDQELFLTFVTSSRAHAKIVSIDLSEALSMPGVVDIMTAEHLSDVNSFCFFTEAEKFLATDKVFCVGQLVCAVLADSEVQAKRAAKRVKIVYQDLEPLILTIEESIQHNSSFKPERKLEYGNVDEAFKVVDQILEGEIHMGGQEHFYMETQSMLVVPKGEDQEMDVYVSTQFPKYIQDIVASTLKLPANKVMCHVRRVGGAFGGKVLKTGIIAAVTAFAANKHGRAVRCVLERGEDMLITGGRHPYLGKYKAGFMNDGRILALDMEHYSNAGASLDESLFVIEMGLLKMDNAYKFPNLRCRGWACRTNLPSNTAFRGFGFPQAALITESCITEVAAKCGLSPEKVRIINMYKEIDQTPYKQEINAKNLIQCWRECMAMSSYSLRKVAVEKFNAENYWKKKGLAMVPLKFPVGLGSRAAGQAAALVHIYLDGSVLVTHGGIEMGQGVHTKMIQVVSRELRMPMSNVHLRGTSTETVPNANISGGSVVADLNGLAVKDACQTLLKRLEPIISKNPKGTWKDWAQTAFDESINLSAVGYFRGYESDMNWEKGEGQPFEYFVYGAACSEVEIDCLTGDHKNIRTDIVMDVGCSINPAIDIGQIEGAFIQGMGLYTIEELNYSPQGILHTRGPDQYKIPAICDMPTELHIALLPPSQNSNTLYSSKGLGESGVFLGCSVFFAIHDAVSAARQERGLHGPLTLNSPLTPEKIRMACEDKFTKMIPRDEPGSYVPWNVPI
Put plainly: Substrate activity at aldehyde oxidase in human liver cytosol assessed as mono-oxide metabolite formation at 10 uM measured after 3 hrs in presence of AOX inhibitor hydralazine by UPLC/Q-TOF MS analysis. The class given is ADME, subcellular. Put shortly:
(§1)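 Human liver cytosol (2 mg/mL final protein) in 100 mM potassium phosphate pH 7.4 with 2 mM MgCl2, 10 μM test compound, 100 μM inhibitor, DMSO 1.1% final. Pre-incubated 3 min at 37°C, started by adding compound, run 3 h at 37°C, stopped with ice-cold acetonitrile. Supernatant analysed by UPLC/Q-TOF MS (positive ESI) for oxidative metabolite peak area. Inhibition ratio taken against no-inhibitor controls; triplicate.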

Data set [2] deals with T1, Aldehyde oxidase. Put plainly: Substrate activity at aldehyde oxidase in human liver cytosol assessed as mono-oxide metabolite formation at 10 uM measured after 3 hrs in presence of AOX inhibitor raloxifene by UPLC/Q-TOF MS analysis. It counts as ADME, subcellular. A digest of the protocol:
as §1

The structures appear in SMILES notation.

Regarding `Cl.O=C(Nc1ccccc1-c1cn2c(CN3CCNCC3)csc2n1)c1cnc2ccccc2n1`, the Drug metabolism entry on Aldehyde oxidase [1] and on Aldehyde oxidase [2] was “Metabolite_Notdetected” each time.

On to `O=C(c1cncc(Br)c1)N1CCC(N2CCCC2)CC1`, for which the Drug metabolism result on Aldehyde oxidase [1] and on Aldehyde oxidase [2] was “Metabolite_Notdetected” throughout.

For `O=C(NCC(=O)N1CCCC1)Nc1ccc2cnccc2c1`, the Drug metabolism entry at Aldehyde oxidase [1] and on Aldehyde oxidase [2] was “Metabolite_Notdetected” each time.

Turning to `N#C/C(=C\c1ccc(-c2cc(Cl)ccc2Cl)o1)C(=O)Nc1cccc2ncccc12`, the Drug metabolism entry at Aldehyde oxidase [1] and at Aldehyde oxidase [2] was “Metabolite_Notdetected” in each case.

`Cl.Cl.Fc1cc(-c2cccc3ncc(-c4cnn(C5CCNCC5)c4)nc23)cc(F)c1CN1CCOCC1`: the Drug metabolism result on Aldehyde oxidase [1] and at Aldehyde oxidase [2] was “Metabolite_Notdetected” in each case.

For `Cc1cc(Nc2ccc(NC(=O)c3ccc(Nc4ccnc5ccccc45)cc3)cc2)nc(N)n1`, the Drug metabolism entry on Aldehyde oxidase [1] and on Aldehyde oxidase [2] was “Metabolite_Notdetected” in each case.
